ChEMBL document CHEMBL1649291, “ADS-J1 inhibits human immunodeficiency virus type 1 entry by interacting with the gp41 pocket region and blocking fusion-active gp41 core formation” (Antimicrob Agents Chemother, 2009)
One block for each molecule: values may come before it. Active and inactive are the calls of the source. No cut-off for these calls is given here. Peptide text beside a SMILES is read from it.

Assays:
[1] = test system: Human immunodeficiency virus 1; assay: Antiviral activity against HIV1 3B infected in human MT2 cells assessed as inhibition of viral p24 antigen production at 5 uM after 8 hrs by ELISA
MT2 [2] = assay: Inhibition of HIV1 3B gp41-mediated cell-cell fusion between viral envelope expressing virus-infected human H9 cells to human MT2 cells at 10 uM measured after drug washout by fluorescence assay; format: cell-based; settings: Human immunodeficiency virus 1
Summary of the method: (§1)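 Dye-transfer fusion: calcein-AM-labeled H9/HIV-1 IIIB cells cocultured with MT-2 cells (1:5) at 37°C for 2 h; compound at 10 µM either present throughout, or preincubated with H9/HIV-1 IIIB or with MT-2 cells 37°C 30 min then removed by two washes before adding partner cells. Fused and unfused labeled cells counted by fluorescence microscopy; triplicates, mean ± SD.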

[3] = test system: Human immunodeficiency virus 1; assay: Binding affinity to IQNI7 pocket of HIV1 3B gp41 at 1 uM after 30 mins by SPR assay
[4] = test system: Human immunodeficiency virus 1; assay: Induction of alteration of preformed structural configuration of N36-C34 complex in HIV1 3B gp41 at 10 to 40 uM after 30 mins by spectroscopy
Summary of the method: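 Preformed-complex CD control: N36 and C34 incubated together 37°C 30 min, then compound or PBS added for a further 30 min at 37°C; final peptides 10 µM each, compound 40 µM, in PBS pH 7.2. Spectra at room temperature, blank-subtracted; helicity from 222 nm ellipticity versus −33,000 deg cm2 dmol−1.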

MT2 [5] = assay: Inhibition of HIV1 3B gp41-mediated cell-cell fusion between viral envelope expressing virus-infected human H9 cells to human MT2 cells at 10 uM treated 30 mins before viral infection by fluorescence assay; format: cell-based; settings: Human immunodeficiency virus 1
[6] = target: C-X-C chemokine receptor type 4 (Homo sapiens) (UniProt P61073); assay: Inhibition of MAb12G5 binding to CXCR4 in human CEM cells at 25 uM by ELISA; format: cell-based; settings: CCRF-CEM
Sequence of C-X-C chemokine receptor type 4 (Homo sapiens) (P61073 whole entry, the tested form may be a part): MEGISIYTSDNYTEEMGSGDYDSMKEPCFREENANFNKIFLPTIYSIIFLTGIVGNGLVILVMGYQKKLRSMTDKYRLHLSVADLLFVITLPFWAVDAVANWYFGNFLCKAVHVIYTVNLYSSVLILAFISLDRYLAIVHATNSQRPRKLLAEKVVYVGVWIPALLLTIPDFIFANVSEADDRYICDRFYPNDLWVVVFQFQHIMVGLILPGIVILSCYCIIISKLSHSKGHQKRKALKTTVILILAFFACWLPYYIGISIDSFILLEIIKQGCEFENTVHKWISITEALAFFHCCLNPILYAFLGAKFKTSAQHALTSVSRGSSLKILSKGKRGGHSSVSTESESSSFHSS

[7] = (§2) Inhibition of HIV1 3B gp41 fusion-active core formation after 30 mins by sandwich ELISA; set-up: species or system Human immunodeficiency virus 1
Summary of the method: (§3)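 After 30 min at 37°C, mixtures added to wells coated with anti-6-HB rabbit IgG (10 µg/ml); detected with MAb NC-1, biotin anti-mouse IgG, SA-HRP, TMB at A450. Triplicates; percent inhibition calculated.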

[8] = test system: Human immunodeficiency virus 1; assay: as §2
Summary of the method: as §3

[9] = Inhibition of PIE7 binding to HIV1 3B gp41 after 30 mins by ELISA; set-up: species or system Human immunodeficiency virus 1
[10] = test system: Human immunodeficiency virus 1; assay: Binding affinity to HIV1 3B gp41 assessed as alteration of structural configuration of N36-C34 complex at 10 to 40 uM after 30 mins by spectroscopy
Summary of the method: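 CD spectroscopy in PBS pH 7.2: N36 preincubated with compound or PBS 37°C 30 min, then C34 added and incubated a further 30 min at 37°C; final peptides 10 µM each, compound 40 µM. Spectra at room temperature, 0.1-cm path, blank-subtracted; α-helix content from mean residue ellipticity at 222 nm relative to −33,000 deg cm2 dmol−1.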

MT2 [11] = assay: Inhibition of HIV1 3B gp41-mediated cell-cell fusion between viral envelope expressing virus-infected human H9 cells to human MT2 cells at 10 uM treated before addition of human MT2 cells measured after drug washout by fluorescence assay; format: cell-based; settings: Human immunodeficiency virus 1
Summary of the method: as §1

[12] = test system: Human immunodeficiency virus 1; assay: Inhibition of preformed HIV1 3B gp41 fusion-active core formation at 40 to 100 uM after 30 mins by N-PAGE
Summary of the method: (§4)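 Native PAGE: N36 incubated with compound or PBS (or, for the preformed case, N36 with C34) at 37°C 30 min before adding the third component; final peptides 40 µM, compounds 100 µM; further 30 min 37°C. Mixed 1:1 with native sample buffer, run on 18% Tris-glycine gels at 125 V, room temperature, 2 h; Coomassie staining.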

[13] = test system: Human immunodeficiency virus 1; assay: Antiviral activity against HIV1 3B infected in human MT2 cells assessed as inhibition of viral p24 antigen production at 5 uM after 1 hr by ELISA
MT2 [14] = assay: Inhibition of to HIV1 3B gp120 binding to CD4-positive human MT2 cells at 10 ug/ml by ELISA; format: cell-based; settings: Human immunodeficiency virus 1
[15] = test system: Human immunodeficiency virus 1; assay: Binding affinity to HIV1 3B gp41 assessed as effect on N36K574D-C34D632K complex formation at 40 to 100 uM after 30 mins by N-PAGE
MT2 [16] = assay: Inhibition of HIV1 3B gp41-mediated cell-cell fusion between viral envelope expressing human virus-infected H9 cells to human MT2 cells at 10 uM by fluorescence assay; format: cell-based; settings: Human immunodeficiency virus 1
Summary of the method: as §1

[17] = test system: Human immunodeficiency virus 1; assay: Inhibition of HIV1 3B gp41 fusion-active core formation after 30 mins by N-PAGE
Summary of the method: as §4

[18] = test system: Human immunodeficiency virus 1; assay: Inhibition of preformed HIV1 3B gp41 fusion-active core formation at 40 to 100 uM after 30 mins by sandwich ELISA
[19] = test system: Human immunodeficiency virus 1; settings: 3B, 1 uM
[20] = test system: Human immunodeficiency virus 1; settings: 3B, 1 uM; remark: listed apart in the source
[21] = test system: Human immunodeficiency virus 1; assay: Binding affinity to IQ pocket of HIV1 3B gp41 at 1 uM after 30 mins by SPR assay

Compound: Cc1cn([C@H]2C[C@H](N=[N+]=[N-])[C@@H](CO)O2)c(=O)[nH]c1=O
inhibition [1]: inactive

Compound: CC[C@H](C)[C@H](NC(=O)[C@H](CCC(=O)O)NC(=O)[C@H](CC(N)=O)NC(=O)[C@H](CCC(=O)O)NC(=O)[C@@H](NC(=O)[C@H](CCCCN)NC(=O)[C@H](CCCCN)NC(=O)[C@H](CCC(N)=O)NC(=O)[C@H](CCCCN)NC(=O)[C@H](CO)NC(=O)[C@H](CCC(=O)O)NC(=O)[C@@H](NC(=O)[C@H](CCC(=O)O)NC(=O)[C@H](CCC(=O)O)NC(=O)[C@@H](NC(=O)[C@H](CCCCN)NC(=O)[C@H](CC(=O)O)NC(=O)[C@H](CCC(=O)O)NC(=O)[C@@H](NC(=O)[C@H](CCC(N)=O)NC(=O)[C@H](CCCCN)NC(=O)[C@H](CCSC)NC(=O)[C@@H](N)CCCNC(=N)N)[C@@H](C)CC)[C@@H](C)CC)[C@@H](C)CC)[C@@H](C)CC)C(=O)N[C@@H](C)C(=O)N[C@@H](CCCNC(=N)N)C(=O)N[C@H](C(=O)N[C@@H](CCCCN)C(=O)N[C@@H](CCCCN)C(=O)O)[C@@H](C)CC
Activity [21]: inactive

Compound: CN1C(=O)[C@@H](c2cc(Cl)c(O)c(Cl)c2)NC(=O)[C@@H]2NC(=O)[C@@H](c3cc(Cl)c(O)c(Cl)c3)NC(=O)[C@H](NC(=O)C(=O)c3cc(Cl)c(O)c(Cl)c3)Cc3c[nH]c4c(cccc34)-c3cc2cc(c3O)Oc2ccc(cc2)C[C@H]1C(=O)N[C@@H](C(=O)O)c1ccc(O)cc1
inhibition (MT2 [14]): Active

The next lines start with results.

Activity [3]: Active
Activity [4]: inactive
inhibition [6]: 18%
IC50 [7]: 3360 nM
inhibition [8]: Dose-dependent effect
IC50 [9]: 680 nM
Activity [10]: Active
inhibition [12]: inactive
Activity [15]: inactive
inhibition [17]: Dose-dependent effect
inhibition [18]: inactive
Compound: COc1ccc(S(=O)(=O)O)cc1/N=N/c1c(S(=O)(=O)O)cc2cc(Nc3nc(Nc4ccccc4)nc(Nc4cc(C)c(/N=N/c5cc(S(=O)(=O)O)cc6cc(S(=O)(=O)O)cc(O)c56)cc4OC)n3)ccc2c1O
inhibition (MT2 [2]): 50%
inhibition (MT2 [5]): inactive
inhibition (MT2 [11]): 80%
inhibition [13]: Active
inhibition (MT2 [14]): inactive
inhibition (MT2 [16]): Active

Activity [3]: inactive
inhibition [19]: inactive
inhibition [20]: Active
Compound: c1cc(CN2CCCNCCNCCCNCC2)ccc1CN1CCCNCCNCCCNCC1

inhibition [6]: Active
Compound: N=C(N)NCCC[C@H](NC(=O)[C@H](CS)NC(=O)[C@H](CCCCN)NC(=O)[C@H](CCCNC(=N)N)NC(=O)[C@H](Cc1ccc(O)cc1)NC(=O)[C@H](CS)NC(=O)[C@H](Cc1ccc(O)cc1)NC(=O)CNC(=O)[C@H](CCCCN)NC(=O)[C@H](Cc1ccc(O)cc1)NC(=O)[C@H](CS)NC(=O)[C@H](CCCCN)NC(=O)[C@H](CCCNC(=N)N)NC(=O)[C@H](Cc1ccc(O)cc1)NC(=O)[C@H](CS)NC(=O)[C@H](Cc1c[nH]c2ccccc12)NC(=O)[C@H](CCCNC(=N)N)NC(=O)[C@@H](N)CCCNC(=N)N)C(=O)O (H-RRWCYRKCYKGYCYRKCR-OH)
